Common to all, as to assay type: binding
Assay [1] has as its target T1, wt KF (Escherichia coli, UniProt P00582, C907S/D424A/K550C/L744C). Kind of assay: Single-molecule FRET nucleotide titration in the absence of DNA. The conditions noted are these: no DNA. A digest of the protocol: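 Polymerase without DNA: doubly labelled protein (<100 pM) titrated with nucleotide in HEPES-NaOH pH 7.3 buffer with 10 mM MgCl2, at ~22 °C by confocal alternating-laser excitation smFRET. O and C denote unliganded-protein states. Double-Gaussian fits of stoichiometry-filtered E* histograms; low-FRET peak shift and high-FRET fraction fitted globally for K0, K1, K2, with Kd1=1/K1.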

Assay [2] addresses T1, wt KF. The note with it: for free energy of closed complex relative to partially closed state, ΔrG(IN/CN) / free energy of partially closed state relative to open binary complex, ΔrG(O/IN): template A; for free energy of partially closed state relative to open binary complex, ΔrG(O/IN): nucleotide concentrations in E. coli (dTTP 120 μM, dGTP 60 μM). Summed up:
(§1)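 Doubly labelled Klenow fragment (<100 pM) with DNA, titrated with nucleotide in 40 mM HEPES-NaOH pH 7.3, 10 mM MgCl2, 1 mM DTT, 100 μg ml−1 BSA, 5% glycerol, 1 mM mercaptoethylamine. Read by confocal alternating-laser excitation (532/638 nm) at ~22 °C. Stoichiometry-filtered E* histograms fitted as double Gaussians (σ≤0.07). Low-FRET peak shift and high-FRET fraction globally fitted for K0, K1, K2; Kd1=1/K1, Kd2=1/(K1K2).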

Assay [3] has as its target T1, wt KF. As to the kind of experiment: Interconversion rates of ternary complexes by PDA and FRET-width analysis. The note with it: template A, listed as A-dGTP.
For assay [4], the target named is Y766A (Escherichia coli, UniProt P00582, C907S/D424A/K550C/L744C/Y766A). The note with it: template G (DNA2); listed as G-dCTP. Summed up:
as §1

For assay [5], the target named is E710A (Escherichia coli, UniProt P00582, C907S/D424A/E710A/K550C/L744C). The conditions noted are these: for occupancy of the closed conformation: 1 mM dNTP. Summed up: as §1
For assay [6], the target named is Y766F (Escherichia coli, UniProt P00582, C907S/D424A/K550C/L744C/Y766F). The conditions noted are these: template A (DNA1); listed as A-dTTP. A digest of the protocol: as §1
Where [7] appears, read: ternary complex, saturating nucleotide, PDA.

Structures are written as SMILES. Read-outs that look alike come from different tables or passages of the source.

For `Nc1nc2c(ncn2[C@H]2C[C@H](O)[C@@H](COP(=O)(O)OP(=O)(O)OP(=O)(O)O)O2)c(=O)[nH]1` [dGTP], the “K2 (equilibrium IN to closed CN)” value in assay [1] is reported as < 0.2. Further, in assay [2], the “free energy of closed complex relative to partially closed state, ΔrG(IN/CN)” value is given as “+6 kJ mol^−1” and the “free energy of partially closed state relative to open binary complex, ΔrG(O/IN)” value is -0.17 kcal/mol. Moreover, the “rate of the O-to-IN transition” value in assay [3] (at 60 μM dGTP (E. coli concentration), K1·kIN→O·[N]) turned out to be 390 s⁻¹. Moreover, in assay [3] (setting [7]), the “kCN→IN (closed to partially closed)” value is 45 s⁻¹ and the “kIN→CN (partially closed to closed)” value amounted to 3 s⁻¹.

For the molecule `Nc1nc2c(ncn2[C@@H]2O[C@H](COP(=O)(O)OP(=O)(O)OP(=O)(O)O)[C@@H](O)[C@H]2O)c(=O)[nH]1` [rGTP], the “K2 (equilibrium IN to closed CN)” value in assay [2] (template A (DNA1), listed as A-rGTP) is < 0.2.

`Nc1ccn([C@H]2C[C@H](O)[C@@H](COP(=O)(O)OP(=O)(O)OP(=O)(O)O)O2)c(=O)n1` [dCTP]: the “K2 (equilibrium IN to closed CN)” value in assay [4] is given as 8.9; in assay [5] (template G (DNA2), listed as G-dCTP), ~ 2. In addition, the “occupancy of the closed conformation” value in assay [5] (template G (DNA2)) is given as 61%.

Regarding `Nc1ncnc2c1ncn2[C@H]1C[C@H](O)[C@@H](COP(=O)(O)OP(=O)(O)OP(=O)(O)O)O1` [dATP], the “occupancy of the closed conformation” value in assay [5] (template T (DNA3)) was found to be 58%. The “K2 (equilibrium IN to closed CN)” value in assay [5] (template T (DNA3), listed as T-dATP) is reported as ~ 2.

Consider `Cc1cn([C@H]2C[C@H](O)[C@@H](COP(=O)(O)OP(=O)(O)OP(=O)(O)O)O2)c(=O)[nH]c1=O` [dTTP], for which, in assay [2], the “free energy of closed complex relative to partially closed state, ΔrG(IN/CN)” value is -0.96 kcal/mol and the “free energy of partially closed state relative to open binary complex, ΔrG(O/IN)” value is -1.9 kcal/mol. Further, the “molecules in closed conformation (occupancy)” value in assay [2] (template A (DNA1), 1 mM nucleotide) is listed as ~ 85%. Besides, the “K2 (equilibrium IN to closed CN)” value in assay [2] (template A (DNA1), listed as A-dTTP) is 6.1. In addition, the “K2 (equilibrium IN to closed CN)” value in assay [6] is recorded as 9.6.
